From ChEMBL document CHEMBL2434879, “Small molecular inhibitors of miR-1 identified from photocycloadducts of acetylenes with 2-methoxy-1,4-naphthalenequinone” (Bioorg Med Chem, 2013)
Activity calls are given as the source filed them. The calls are words filed in the database; no cut-off is given here.

Tests used:
Assay type in all cases: cell-based
[1] = system: Nucleic Acid; assay: Inhibition of microRNA miR-214 (unknown origin) transfected in human A549 cells at 10 uM after 48 hrs by luciferase reporter gene assay relative to DMSO-treated control
Method in brief: (§1)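 Cells transfected with the matching miRNA luciferase reporter ([…] for miR-150; A549 for miR-25 or miR-214), with β-gal as internal reference. Treated with 10 µM compound in high-glucose DMEM with 2% FBS (DMSO final 1:1000) for 48 h at 37 °C, 5% CO2. Luciferase signal was normalized to the DMSO control. Triplicates, mean ± SE (n = 3).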

[2] = system: Nucleic Acid; assay: Inhibition of microRNA miR-25 (unknown origin) transfected in human A549 cells at 10 uM after 48 hrs by luciferase reporter gene assay relative to DMSO-treated control; method in brief: as §1
[3] = system: Nucleic Acid; assay: Inhibition of microRNA miR-150 (unknown origin) transfected in mouse […] cells at 10 uM after 48 hrs by luciferase reporter gene assay relative to DMSO-treated control; method in brief: as §1
[4] = system: Nucleic Acid; assay: Inhibition of microRNA miR-1 (unknown origin) transfected in mouse C2C12 cells at 10 uM after 48 hrs by luciferase reporter gene assay relative to DMSO-treated control
Method in brief: (§2)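 C2C12 co-transfected at 70% confluence with miR-1 luciferase reporter (0.25 µg) plus β-galactosidase plasmid (0.25 µg, transfection control) via lipofectamine 2000. After 6 h the medium was switched to DMEM with 2% horse serum to induce differentiation, and compound was added (DMSO final 1:1000). Cells were incubated 48 h at 37 °C, 5% CO2, then luciferase read and normalized to DMSO. Triplicates, mean ± SE (n = 3).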

[5] = system: Nucleic Acid; assay: Inhibition of microRNA miR-1 (unknown origin) transfected in mouse C2C12 cells at 5 uM after 48 hrs by luciferase reporter gene assay relative to DMSO-treated control; method in brief: as §2
[6] = system: Nucleic Acid; assay: Inhibition of microRNA miR-1 (unknown origin) transfected in mouse C2C12 cells after 48 hrs by luciferase reporter gene assay relative to DMSO-treated control; method in brief: as §2
[7] = system: Nucleic Acid; assay: Reduction in cytoplasmic level of microRNA miR-9 (unknown origin) transfected in human MCF7 cells at 10 uM after 48 hrs by quantitative RT-PCR method relative to DMSO-treated control
Method in brief: (§3)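 Total RNA (TRIZOL) taken after 48 h compound or DMSO treatment from differentiated C2C12 (miR-1), HeLa (miR-21), A549 (miR-25, miR-214), MCF-7 (miR-9) and […] (miR-150). 2 µg RNA per RT with miRNA-specific primers (16 °C 30 min, 42 °C 30 min, 85 °C 5 min). TaqMan qPCR: 95 °C 10 min, then 40 cycles of 95 °C 15 s and 60 °C 1 min. Comparative Ct method, normalized to DMSO; triplicates, mean ± SE (n = 3).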

[8] = system: Nucleic Acid; assay: Reduction in cytoplasmic level of microRNA miR-21 (unknown origin) transfected in human HeLa cells at 10 uM after 48 hrs by quantitative RT-PCR method relative to DMSO-treated control; method in brief: as §3
[9] = system: Nucleic Acid; assay: Reduction in cytoplasmic level of microRNA miR-214 (unknown origin) transfected in human A549 cells at 10 uM after 48 hrs by quantitative RT-PCR method relative to DMSO-treated control; method in brief: as §3
[10] = system: Nucleic Acid; assay: Reduction in cytoplasmic level of microRNA miR-25 (unknown origin) transfected in human A549 cells at 10 uM after 48 hrs by quantitative RT-PCR method relative to DMSO-treated control; method in brief: as §3
[11] = system: Nucleic Acid; assay: Reduction in cytoplasmic level of microRNA miR-150 (unknown origin) transfected in mouse […] cells at 10 uM after 48 hrs by quantitative RT-PCR method relative to DMSO-treated control; method in brief: as §3
[12] = system: Nucleic Acid; assay: Reduction in cytoplasmic level of microRNA miR-1 (unknown origin) transfected in mouse C2C12 cells at 10 uM after 48 hrs by quantitative RT-PCR method relative to DMSO-treated control; method in brief: as §3
[13] = system: Nucleic Acid; assay: Inhibition of microRNA miR-9 (unknown origin) transfected in human MCF7 cells at 10 uM after 48 hrs by luciferase reporter gene assay relative to DMSO-treated control
Method in brief: (§4)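 Reporter cells for miR-21 (HeLa) or miR-9 (MCF-7) given 10 µM compound for 48 h. Luciferase signal normalized to DMSO control. Triplicates, mean ± SE (n = 3).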

[14] = system: Nucleic Acid; assay: Inhibition of microRNA miR-21 (unknown origin) transfected in human HeLa cells at 10 uM after 48 hrs by luciferase reporter gene assay relative to DMSO-treated control; method in brief: as §4

Structure (SMILES) | fold change (FC) [1] | fold change (FC) [2] | fold change (FC) [3] | fold change (FC) [4] | inhibition [5] | other results
COC12C(=O)c3ccccc3C(=O)C1C(C1CC1)=C2c1cnc2ccccc2c1 (centres undefined) | 0.93 | 1 | 0.83 | 1.36 | – | –
COC12C(=O)c3ccccc3C(=O)C1C(c1cnccn1)=C2c1ccccc1 (centres undefined) | 0.93 | 1.01 | 1.32 | 1.12 | – | –
COc1ccc(C2=CC3(OC)C(=O)c4ccccc4C(=O)C23)c2cccnc12 (centres undefined) | – | – | – | – | inactive | –
COC12C(=O)c3ccccc3C(=O)C1C(c1ccc(OC(=O)OC(C)(C)C)c3ncccc13)=C2[Si](C)(C)C (centres undefined) | – | – | – | – | inactive | –
COC12C=C(c3ccc(OC(=O)OC(C)(C)C)c4ncccc34)C1C(=O)c1ccccc1C2=O (centres undefined) | – | – | – | – | inactive | –
COC12C=C(c3ccc(OC(C)=O)c4ncccc34)C1C(=O)c1ccccc1C2=O (centres undefined) | – | – | – | – | inactive | –
COC12C(=O)c3ccccc3C(=O)C1C(C1CC1)=C2c1ccccn1 (centres undefined) | 0.82 | 0.92 | 1.2 | 1.55 | – | –
COC12C(=O)c3ccccc3C(=O)C1C(C1CC1)=C2c1ccc(O)c2ncccc12 (centres undefined) | – | – | – | – | Active | –
COc1ccc(C2=C(C3CC3)C3C(=O)c4ccccc4C(=O)C23OC)c2cccnc12 (centres undefined) | – | – | – | – | Active | –
COC12C(=O)c3ccccc3C(=O)C1C(C1CC1)=C2c1cncnc1 (centres undefined) | 1.28 | 1.16 | 1.02 | 2.06 | – | –
COC12C(=O)c3ccccc3C(=O)C1C(c1ccccc1)=C2c1ccc(OC(=O)OC(C)(C)C)c2ncccc12 (centres undefined) | 1.01 | 0.95 | 1.35 | 7.11 | – | inhibition [6]: Dose-dependent effect; Activity [7]: inactive; Activity [8]: inactive; Activity [9]: inactive; Activity [10]: inactive; Activity [11]: inactive; fold change (FC) [12]: 4; inhibition [13]: inactive; inhibition [14]: inactive
COC12C(=O)c3ccccc3C(=O)C1C(c1ccc(OC(C)=O)c3ncccc13)=C2[Si](C)(C)C (centres undefined) | – | – | – | – | inactive | –
COC12C(=O)c3ccccc3C(=O)C1C(C1CC1)=C2c1ccc(OC(=O)OC(C)(C)C)c2ncccc12 (centres undefined) | – | – | – | – | inactive | –
COC12C(=O)c3ccccc3C(=O)C1C(C1CC1)=C2c1cncc2ccccc12 (centres undefined) | 1.1 | 1.16 | 1.75 | 0.87 | – | –
COC12C(=O)c3ccccc3C(=O)C1C(c1ccccc1)=C2c1ccc(OC(C)=O)c2ncccc12 (centres undefined) | – | – | – | – | inactive | –
COC12C(=O)c3ccccc3C(=O)C1C(C1CC1)=C2c1cccnc1 (centres undefined) | 0.91 | 0.97 | 1.04 | 0.93 | – | –
COC12C(=O)c3ccccc3C(=O)C1C(c1ccccc1)=C2c1ccccc1 (centres undefined) | 0.58 | 0.63 | 0.91 | 0.45 | – | –
COc1ccc(C2=C(c3ccccc3)C3C(=O)c4ccccc4C(=O)C23OC)c2cccnc12 (centres undefined) | – | – | – | – | Active | –
COC12C(=O)c3ccccc3C(=O)C1C(c1ccccn1)=C2c1ccccc1 (centres undefined) | 0.95 | 0.95 | 1.16 | 0.9 | – | –
COC12C(=O)c3ccccc3C(=O)C1C(C1CC1)=C2c1ccc(OC(C)=O)c2ncccc12 (centres undefined) | – | – | – | – | inactive | –
COc1ccc(C2=C([Si](C)(C)C)C3(OC)C(=O)c4ccccc4C(=O)C23)c2cccnc12 (centres undefined) | – | – | – | – | Active | –
COC12C(=O)c3ccccc3C(=O)C1C(C1CC1)=C2c1cnccn1 (centres undefined) | 0.74 | 0.83 | 1.63 | 0.84 | – | –
COC12C=C(c3ccc(O)c4ncccc34)C1C(=O)c1ccccc1C2=O (centres undefined) | – | – | – | – | inactive | –
COC12C(=O)c3ccccc3C(=O)C1C(c1ccccc1)=C2c1ccc(O)c2ncccc12 (centres undefined) | – | – | – | – | Active | –
COC12C(=O)c3ccccc3C(=O)C1C(c1ccc(O)c3ncccc13)=C2[Si](C)(C)C (centres undefined) | – | – | – | – | Active | –
